Measured values published in paper PMC2212267 (The Journal of Experimental Medicine, 1998).
One block for each molecule: values may come before it. Where no end group is shown, it is not given here. 5,6‑carboxyfluorescein = 5,6-carboxyfluorescein

Columns and labels:
I-A^k = I-A^k (Mus musculus, UniProt P01910+P06343); experiment: FACS binding of biotinylated MBP peptides to live L cell transfectants; conditions: β9 mutant I-A^k H9V; among 4A, 4E, 4Y; Fig. 1 a
Procedure, shortened: (§1)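 Live L cell transfectants (wild-type or β9-mutant I-A, 5 × 10^5 cells) washed, then incubated 4 h at 37°C, 7% CO2 with 200 μM biotinylated MBP analogue in RPMI 1640/1% BSA. Washed twice, then streptavidin–Quantum red/PE for 20 min on ice. MHC level read with FITC anti-Aβk,u mAb 10-2.16; propidium iodide viability stain. Net binding is mean fluorescence minus nontransfected L cells plus peptide, divided by FITC signal, then normalized to 4A peptide on wild-type transfectant.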

I-A^u [1] = molecular target: T1, I-A^u (Mus musculus, UniProt P06344+P14438); experiment: as above; conditions: wild-type I-A^u; among 4A, 4E, 4Y; Fig. 1 a
T1 sequence (P14438 1-227): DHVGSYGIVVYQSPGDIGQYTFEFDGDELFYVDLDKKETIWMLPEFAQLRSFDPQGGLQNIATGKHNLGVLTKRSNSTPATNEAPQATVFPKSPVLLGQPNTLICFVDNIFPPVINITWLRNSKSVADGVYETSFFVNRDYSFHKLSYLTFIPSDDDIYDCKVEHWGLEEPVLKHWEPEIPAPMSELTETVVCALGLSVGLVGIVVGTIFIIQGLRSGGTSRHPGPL
T1 sequence (P06344 28-263): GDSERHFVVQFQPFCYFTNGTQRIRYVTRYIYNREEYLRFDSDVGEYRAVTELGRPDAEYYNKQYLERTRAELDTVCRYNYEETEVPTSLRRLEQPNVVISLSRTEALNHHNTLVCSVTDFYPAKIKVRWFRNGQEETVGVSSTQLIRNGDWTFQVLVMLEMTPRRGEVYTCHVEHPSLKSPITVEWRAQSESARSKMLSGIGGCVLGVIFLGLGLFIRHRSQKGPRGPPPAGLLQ
Procedure, shortened: as §1

[2] = tested on: MBP-responsive T cell lines; experiment: Proliferation responses of MBP-responsive T cell lines; type: cell-based; conditions: unpublished data (Rabinowitz, J.D.)
I-A^u [3] = molecular target: T1, I-A^u; experiment: Peptide dissociation kinetics from purified MHC protein; type: binding; conditions: fluorescein-labeled peptide, pH 5.3, 37°C, HPSEC; Fig. 4 b
[4] = molecular target: I-A^u class II MHC protein, purified (mouse); experiment: peptide dissociation kinetics followed by HPSEC with fluorescence detection
[5] = molecular target: I-A^k class II MHC protein, wild type, on L cell transfectants (mouse); experiment: flow cytometry on cells

I-A^k, sequence (P01910 24-256): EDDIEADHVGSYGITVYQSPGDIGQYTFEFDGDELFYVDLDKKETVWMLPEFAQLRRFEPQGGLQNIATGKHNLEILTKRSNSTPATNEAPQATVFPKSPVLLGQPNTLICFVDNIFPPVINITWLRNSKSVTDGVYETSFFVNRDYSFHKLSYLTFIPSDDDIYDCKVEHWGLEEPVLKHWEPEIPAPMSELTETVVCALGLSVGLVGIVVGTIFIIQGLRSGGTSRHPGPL
I-A^k, sequence (P06343 28-263): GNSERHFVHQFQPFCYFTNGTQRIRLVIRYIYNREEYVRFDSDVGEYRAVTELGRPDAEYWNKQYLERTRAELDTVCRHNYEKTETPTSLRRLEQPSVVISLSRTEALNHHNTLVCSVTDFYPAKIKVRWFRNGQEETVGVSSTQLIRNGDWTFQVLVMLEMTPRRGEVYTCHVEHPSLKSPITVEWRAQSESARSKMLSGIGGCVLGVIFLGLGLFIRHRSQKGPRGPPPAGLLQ

Molecule: 4Y: MBP peptide with residue 4 lysine replaced with tyrosine (Ac-ASQYRPSQRHGSK-biotin)
peptide preference of I-A^k H9V in FACS binding (I-A^k): prefers | peptide preference of I-A^u in FACS binding (I-A^u [1]): prefers

Molecule: ISQAVAASQYRPSQRSKY [ova-MBP K4Y]
proliferation responses of a series of MBP-responsive T cell lines [2]: abrogated proliferation responses

Molecule: Ac-ASQERPSQRHGSK-biotin [biotinylated MBP Ac1-13 K4E (rat MBP sequence)]
fold improvement of binding over MBP Ac1-11 4A [5]: 2 fold | fold improvement of binding over wild-type MBP [5]: > 20 fold

The next lines start with results.

slower dissociation from I-A^u than wild-type MBP Ac1-12 (I-A^u [3]): ~80 fold
Molecule: ISQAVAASQKRPSQRSKY [ova-MBP]
proliferation responses of a series of MBP-responsive T cell lines [2]: abrogated proliferation responses

dissociation half-time (t 1/2) [4]: > 200 h | fold increase in stability of binding over wild-type MBP [4]: > 1000 fold
Molecule: {5,6‑carboxyfluorescein}-ISQAVAASQYRPSQRSKY [ova-MBP K4Y, fluorescein-labelled]

fold slower dissociation than wild-type MBP Ac1-12 [4]: 80 fold
Molecule: {5,6‑carboxyfluorescein}-ISQAVAASQKRPSQRSKY [ova-MBP (NH2-terminally extended MBP peptide), fluorescein-labelled]
